According to ChEMBL document CHEMBL4732224, “Structure activity refinement of phenylsulfonyl piperazines as antimalarials that block erythrocytic invasion” (Eur J Med Chem, 2021):

Legend:
[1] = tested on: Plasmodium falciparum; assay: Antimalarial activity against Plasmodium falciparum 3D7 incubated for 72 hrs by LDH assay; assay type: functional, organism-based; settings: 3D7, 72 h
Summary of the method: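 Asexual blood-stage P. falciparum 3D7 parasites were cultured with compound for 72 h, and viability was read by lactate dehydrogenase (LDH) activity.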

[2] = tested on: HepG2; assay: Cytotoxicity against human HePG2 cells assessed as growth inhibition after 48 hrs by Cell Titer-Glo assay; assay type: cell-based; settings: HepG2, 48 h
[3] = Intrinsic clearance in mouse liver microsomes at 1 uM in presence of NADPH measured up to 60 mins by LC-MS analysis; assay type: ADME, Microsome; settings: read-out: CLH
[4] = tested on: Plasmodium falciparum; assay: Antimalarial activity against Plasmodium falciparum NF54 early stage (1 to 3) expressing Pfs16-LUC-GFP assessed as growth inhibition by high content imaging assay; assay type: functional, organism-based
[5] = tested on: Plasmodium falciparum; assay: Antimalarial activity against Plasmodium falciparum NF54 late stage ([…]) expressing Pfs16-LUC-GFP assessed as growth inhibition by high content imaging assay; assay type: functional, organism-based

| EC50 [1] [µM] | Compound | EC50 [2] [µM] | also measured |
| --- | --- | --- | --- |
| > 10 | CCCC(C(=O)N1CCCC1)N1CCN(S(=O)(=O)c2ccc(C(C)(C)C)cc2)CC1 (centres undefined) | – | – |
| 6.1 | CC(C(=O)N1CCN(C)CC1)N1CCN(S(=O)(=O)c2ccc(C(C)(C)C)cc2)CC1 (centres undefined) | > 40 | – |
| 0.93 | CC(C(=O)N1CCc2ccccc21)N1CCN(S(=O)(=O)c2ccc(C(C)(C)C)cc2)CC1 (centres undefined) | > 40 | – |
| 1.2 | CC(C(=O)N1CCc2ccccc2C1C)N1CCN(S(=O)(=O)c2ccc(C(C)(C)C)cc2)CC1 (centres undefined) | 28 | – |
| > 10 | CN(C(=O)N1CCCC1)C1CCN(S(=O)(=O)c2ccc(C(C)(C)C)cc2)CC1 | – | – |
| > 10 | COc1ccc(S(=O)(=O)N2CCN(C(C)C(=O)N3CCCC3)CC2)cc1 (centres undefined) | – | – |
| > 10 | CC(C(=O)N1CCCC1)N1CCN(S(=O)(=O)c2ccc(C3CC3)cc2)CC1 (centres undefined) | – | – |
| > 10 | CC(C(=O)N1CCCC1)N1CCN(S(=O)(=O)c2ccc(C(F)(F)F)cc2)CC1 (centres undefined) | – | – |
| 1.3 | CC1CCN(C(=O)C(C)N2CCN(S(=O)(=O)c3ccc(C(C)(C)C)cc3)CC2)CC1 (centres undefined) | > 40 | – |
| 0.81 | CC(C(=O)N1CCc2ccccc2C12CCCC2)N1CCN(S(=O)(=O)c2ccc(C(C)(C)C)cc2)CC1 (centres undefined) | > 40 | – |
| 1.9 | CC(C(=O)N1CCCC1)N1CCN(S(=O)(=O)c2ccc(C(C)(C)C)cc2)[C@@H](C)C1 (some centres undefined) | > 40 | – |
| 5.1 | CC(C)(C)c1ccc(S(=O)(=O)N2CCN(C(C(=O)N3CCCC3)c3ccccc3)CC2)cc1 (centres undefined) | > 40 | – |
| > 10 | CC(C(=O)N1CCCC1)N1CCN(S(=O)(=O)c2ccc(C3(C(F)(F)F)CC3)cc2)CC1 (centres undefined) | – | – |
| > 10 | CC(C)c1ccc(S(=O)(=O)N2CCN(C(C)C(=O)N3CCCC3)CC2)cc1 (centres undefined) | > 40 | – |
| > 10 | CC(C(=O)N1CCCC1)C1CCN(S(=O)(=O)c2ccc(C(C)(C)C)cc2)CC1 (centres undefined) | > 40 | microsomal CLint at 1 µM [3]: 532 µL/min/mg |
| > 10 | CC(C(=O)N1CCCC1)N1CCN(S(=O)(=O)c2ccc(C(C)(C)CO)cc2)CC1 (centres undefined) | > 40 | – |

| EC50 [1] [µM] | Compound | EC50 [2] [µM] | also measured |
| --- | --- | --- | --- |
| – | COc1ccc2nc3cc(Cl)ccc3c(Nc3cc(CN4CCCC4)c(O)c(CN4CCCC4)c3)c2n1 [PYRONARIDINE] | – | EC50 [4]: 0.053 µM; EC50 [5]: 1.24 µM |
| > 10 | CC(C(=O)N1CCCC1)N1CCN(S(=O)(=O)c2ccc(CC(F)(F)F)cc2)CC1 (centres undefined) | – | – |
| 1.6 | CC(C(=O)N1CCCC1)N1CCN(S(=O)(=O)c2ccc(C(C)(C)C)cc2)C(C)(C)C1 (centres undefined) | > 40 | – |
| > 10 | CC(C(=O)N1CCCC1)N1C[C@@H]2C[C@H]1CN2S(=O)(=O)c1ccc(C(C)(C)C)cc1 (mixture of isomers) | > 40 | – |
| > 10 | CC(C(=O)N1CCCC1)N1CCN(S(=O)(=O)c2ccc(Br)cc2)CC1 (centres undefined) | – | – |
| > 10 | CCNC(=O)C(C)N1CCN(S(=O)(=O)c2ccc(C(C)(C)C)cc2)CC1 (centres undefined) | – | – |
| > 10 | CC(C(=O)N1CCCC1)N1CCN(S(=O)(=O)c2ccc(C(C)(C)C)cc2)[C@H](C)C1 (some centres undefined) | – | – |
| > 10 | CC(C(=O)N1CCCC1)N1CCN(S(=O)(=O)c2ccccc2)CC1 (centres undefined) | – | – |
| 1 | CC(C(=O)N1Cc2ccccc2C1)N1CCN(S(=O)(=O)c2ccc(C(C)(C)C)cc2)CC1 (centres undefined) | > 40 | – |
| > 10 | CC(C(=O)N1CCNCC1)N1CCN(S(=O)(=O)c2ccc(C(C)(C)C)cc2)CC1 (centres undefined) | – | – |
| > 10 | CC(C(=O)N1CCCC1)N1CCN(S(=O)(=O)c2ccc(-c3ccccc3)cc2)CC1 (centres undefined) | – | – |
| 2.1 | CC(C(=O)N(C)CCc1ccccc1)N1CCN(S(=O)(=O)c2ccc(C(C)(C)C)cc2)CC1 (centres undefined) | 17 | – |
| > 10 | CC(C(=O)N(C)c1ccccc1)N1CCN(S(=O)(=O)c2ccc(C(C)(C)C)cc2)CC1 (centres undefined) | – | – |
| 0.3 | CC(C(=O)N1CCC2(CC1)CC2)N1CCN(S(=O)(=O)c2ccc(C(C)(C)C)cc2)CC1 (centres undefined) | > 40 | – |
| > 10 | CC(C(=O)N1CCCC1)N1CCN(S(=O)(=O)c2ccc(C(C)(C)C)cc2)CC1=O (centres undefined) | – | – |
| > 10 | CC(C(=O)N1CCCC1)N1CCN(S(=O)(=O)c2ccc(S(F)(F)(F)(F)F)cc2)CC1 (centres undefined) | – | – |

| Compound | EC50 [1] [µM] | EC50 [2] [µM] | also measured |
| --- | --- | --- | --- |
| CC(C(=O)N1CCC(F)(F)CC1)N1CCN(S(=O)(=O)c2ccc(C(C)(C)C)cc2)CC1 (centres undefined) | 0.38 | > 40 | – |
| C[C@H]1[C@H](OC(=O)CCC(=O)O)O[C@@H]2O[C@@]3(C)CC[C@H]4[C@H](C)CC[C@@H]1[C@@]24OO3 [ARTESUNATE] | 8 | – | EC50 [4]: 0.002 µM; EC50 [5]: 0.024 µM |
